Measurements: ChEMBL document CHEMBL1124215, “Improved delivery through biological membranes. 26. Design, synthesis, and pharmacological activity of a novel chemical delivery system for beta-adrenergic blocking agents” (1988)

How the values were obtained:
[1] = system: Oryctolagus cuniculus; test: Effect on IOP of rabbits 6 hr min after administration (1%); assay type: functional
Procedure, shortened: (§1)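 IOP was read by pneumatonometer in unrestrained, unanesthetized rabbits after local propacaine drops. Drug was given as a 1% or 2.5% solution in pH 7.4 buffer or saline to both eyes, at least four rabbits per group; controls (at least three) received carrier only. Readings were taken at 30 and 60 min and at 2, 3, 4, 6 and 8 h. Values are mean ± SE; Student's t test.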

[2] = system: Oryctolagus cuniculus; test: Percentage change of IOP in rabbits after 3h administration (2.5%) of compound; assay type: functional
Procedure, shortened: (§2)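 Rabbits received 1% or 2.5% drug solution in pH 7.4 buffer or saline in both eyes, at least four per group. A control group of at least three rabbits received carrier only. IOP was read by pneumatonometer in unrestrained, unanesthetized animals after one drop of 0.5% propacaine diluted 1:2 with saline. Readings were taken at 30 and 60 min and at 2–8 h. Values are mean ± SE, with significance by Student's t test.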

[3] = system: Oryctolagus cuniculus; test: Percentage change of IOP in rabbits after 8 hr administration (1%) of compound; assay type: functional; procedure, shortened: as §2
[4] = system: Oryctolagus cuniculus; test: Concentration of propranolone oxime in iris-ciliary body of rabbit after 30 min administration of compound; assay type: functional, organism-based
Procedure, shortened: (§3)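 Adult male New Zealand albino rabbits (2.5–3.5 kg), at least four per time point. 100 µL of a 1% solution in saline was instilled topically into both eyes. Animals were killed at 30, 60 or 120 min. Cornea and iris-ciliary body were homogenized in methanol to 10% homogenates and deproteinized by centrifugation. Aqueous humor was analysed undiluted. HPLC was calibrated against spiked control-rabbit tissue. Values are mean ± SE, µg/g.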

[5] = system: Oryctolagus cuniculus; test: Concentration in iris-ciliary body of rabbit after 120 min administration of compound; assay type: functional, organism-based; procedure, shortened: as §3
[6] = system: Oryctolagus cuniculus; test: Effect on IOP of rabbits 3h after administration (1%); assay type: functional; procedure, shortened: as §1
[7] = system: Oryctolagus cuniculus; test: Concentration in cornea of rabbit after 30 min administration of compound; assay type: functional, organism-based; procedure, shortened: as §3
[8] = system: Oryctolagus cuniculus; test: Effect on IOP of rabbits 6 hr min after administration (2.5%); assay type: functional; procedure, shortened: as §1
[9] = system: Oryctolagus cuniculus; test: Percentage change of IOP in rabbits after 4 hr administration (2.5%) of compound; assay type: functional; procedure, shortened: as §2
[10] = system: Oryctolagus cuniculus; test: Percentage change of IOP in rabbits after 0 min administration (2.5%) of compound; assay type: functional; procedure, shortened: as §1
[11] = system: Oryctolagus cuniculus; test: Concentration in iris -ciliary body of rabbit after 60 min administration of compound; assay type: functional, organism-based; procedure, shortened: as §3
[12] = system: Oryctolagus cuniculus; test: Effect on IOP of rabbits 8 hr min after administration (1%); assay type: functional; procedure, shortened: as §1
[13] = system: Oryctolagus cuniculus; test: Effect on IOP of rabbits 4 hr after administration (1%); assay type: functional; procedure, shortened: as §1
[14] = system: Oryctolagus cuniculus; test: Concentration in iris -ciliary body of rabbit after 30 min administration of compound; assay type: functional, organism-based; procedure, shortened: as §3
[15] = system: Oryctolagus cuniculus; test: Effect on IOP of rabbits 0 min after administration (2.5%); assay type: functional; procedure, shortened: as §1
[16] = system: Oryctolagus cuniculus; test: Effect on IOP of rabbits 30 mins after administration (1%); assay type: functional; procedure, shortened: as §1
[17] = system: Oryctolagus cuniculus; test: Percentage change of IOP in rabbits after 60 min administration (2.5%) of compound; assay type: functional; procedure, shortened: as §2
[18] = system: Oryctolagus cuniculus; test: Percentage change of IOP in rabbits after 4 hr administration (1%) of compound; assay type: functional; procedure, shortened: as §2
[19] = system: Oryctolagus cuniculus; test: Percentage change of IOP in rabbits after 2 hr administration (2.5%) of compound; assay type: functional; procedure, shortened: as §1
[20] = system: Oryctolagus cuniculus; test: Effect on IOP of rabbits 0 min after administration (1%); assay type: functional; procedure, shortened: as §1
[21] = system: Oryctolagus cuniculus; test: Effect on IOP of rabbits 3h after administration (2.5%); assay type: functional; procedure, shortened: as §1
[22] = system: Oryctolagus cuniculus; test: Concentration of propranolone oxime in cornea of rabbit after 60 min administration of compound; assay type: functional, organism-based; procedure, shortened: as §3
[23] = system: Oryctolagus cuniculus; test: Effect on IOP of rabbits 2 hr after administration (1%); assay type: functional; procedure, shortened: as §1
[24] = system: Oryctolagus cuniculus; test: Percentage change of IOP in rabbits after 6 hr administration (2.5%) of compound; assay type: functional; procedure, shortened: as §2
[25] = system: Oryctolagus cuniculus; test: Concentration of propranolone oxime in aqueous humor of rabbit after 60 min administration of compound; assay type: functional, organism-based; conditions: Aqueous humor of eyeball; procedure, shortened: as §3
[26] = system: Oryctolagus cuniculus; test: Percentage change of IOP in rabbits after 2 hr administration (1%) of compound; assay type: functional; procedure, shortened: as §1
[27] = system: Oryctolagus cuniculus; test: Concentration in cornea of rabbit after 60 min administration of compound; assay type: functional, organism-based; procedure, shortened: as §3
[28] = system: Oryctolagus cuniculus; test: Effect on IOP of rabbits 60 mins after administration (2.5%); assay type: functional; procedure, shortened: as §1
[29] = system: Oryctolagus cuniculus; test: Percentage change of IOP in rabbits after 8 hr administration (2.5%) of compound; assay type: functional; procedure, shortened: as §2
[30] = system: Oryctolagus cuniculus; test: Effect on IOP of rabbits 30 mins after administration (2.5%); assay type: functional; procedure, shortened: as §1
[31] = system: Oryctolagus cuniculus; test: Effect on IOP of rabbits 4 hr after administration (2.5%); assay type: functional; procedure, shortened: as §1
[32] = system: Oryctolagus cuniculus; test: Concentration of propranolone oxime in aqueous humor of rabbit after 30 min administration of compound; assay type: functional, organism-based; conditions: Aqueous humor of eyeball; procedure, shortened: as §3
[33] = system: Oryctolagus cuniculus; test: Effect on IOP of rabbits 2hmin after administration (2.5%); assay type: functional; procedure, shortened: as §1
[34] = system: Oryctolagus cuniculus; test: Effect on IOP of rabbits 8 hr min after administration (2.5%); assay type: functional; procedure, shortened: as §1
[35] = system: Oryctolagus cuniculus; test: Percentage change of IOP in rabbits after 6 hr administration (1%) of compound; assay type: functional; procedure, shortened: as §2
[36] = system: Oryctolagus cuniculus; test: Concentration in cornea of rabbit after 120 min administration of compound; assay type: functional, organism-based; procedure, shortened: as §3
[37] = system: Oryctolagus cuniculus; test: Concentration of propranolone oxime in cornea of rabbit after 30 min administration of compound; assay type: functional, organism-based; procedure, shortened: as §3
[38] = system: Oryctolagus cuniculus; test: Percentage change of IOP in rabbits after 30 min administration (1%) of compound; assay type: functional; procedure, shortened: as §2
[39] = system: Oryctolagus cuniculus; test: Percentage change of IOP in rabbits after 3h administration (1%) of compound; assay type: functional; procedure, shortened: as §2
[40] = system: Oryctolagus cuniculus; test: Percentage change of IOP in rabbits after 0 min administration (1%) of compound; assay type: functional; procedure, shortened: as §1
[41] = system: Oryctolagus cuniculus; test: Percentage change of IOP in rabbits after 60 min administration (1%) of compound; assay type: functional; procedure, shortened: as §2
[42] = system: Oryctolagus cuniculus; test: Effect on IOP of rabbits 60 mins after administration (1%); assay type: functional; procedure, shortened: as §1
[43] = system: Oryctolagus cuniculus; test: Concentration in aqueous humor of rabbit after 60 min administration of compound; assay type: functional, organism-based; conditions: Aqueous humor of eyeball; procedure, shortened: as §3
[44] = system: Oryctolagus cuniculus; test: Percentage change of IOP in rabbits after 30 min administration (2.5%) of compound; assay type: functional; procedure, shortened: as §2
[45] = system: Oryctolagus cuniculus; test: Effect on IOP of rabbits 1 hr after administration (1%); assay type: functional; procedure, shortened: as §1
[46] = system: Oryctolagus cuniculus; test: Percentage change of IOP in rabbits after 1 hr administration (1%) of compound; assay type: functional; procedure, shortened: as §1
[47] = system: Oryctolagus cuniculus; test: Effect on IOP of rabbits 6 hr after administration (1%); assay type: functional; procedure, shortened: as §1
[48] = system: Oryctolagus cuniculus; test: Effect on IOP of rabbits 8 hr after administration (1%); assay type: functional; procedure, shortened: as §1
[49] = system: Oryctolagus cuniculus; test: Percentage change of IOP in rabbits after 5 hr administration (1%) of compound; assay type: functional; procedure, shortened: as §2
[50] = system: Oryctolagus cuniculus; test: Effect on IOP of rabbits 5 hr after administration (1%); assay type: functional

## CC(C)NC/C(COc1cccc2ccccc12)=N\O
[1]
  IOP: 25.8 mmHg
[2]
  Change: >-18.46%
[3]
  Change: 0.5%
[4]
  Concentration: 7.8 µg/g
[5]
  Concentration: 0.4 µg/g
[6]
  IOP: 23.3 mmHg
[7]
  Concentration: 1.7 µg/g
[8]
  IOP: 23.6 mmHg
[9]
  Change: -21.5%
[10]
  Change: 0%
[11]
  Concentration: 1.8 µg/g
[12]
  IOP: 27.9 mmHg
[13]
  IOP: 22.2 mmHg
[14]
  Concentration: 2.1 µg/g
[15]
  IOP: 26 mmHg
[16]
  IOP: 26.9 mmHg
[17]
  Change: -10%
[18]
  Change: -20.1%
[19]
  Change: -13.08%
[20]
  IOP: 27.8 mmHg
[21]
  IOP: 21.2 mmHg
[22]
  Concentration: 16.4 µg/g
[23]
  IOP: 23.4 mmHg
[24]
  Change: >-9.23%
[25]
  Concentration: 0.8 µg/g
[26]
  Change: -15.8%
[27]
  Concentration: 1.1 µg/g
[28]
  IOP: 23.4 mmHg
[29]
  Change: -0.77%
[30]
  IOP: 26.5 mmHg
[31]
  IOP: 20.4 mmHg
[32]
  Concentration: 0.8 µg/g
[33]
  IOP: 22.6 mmHg
[34]
  IOP: 25.8 mmHg
[35]
  Change: -7.08%
[36]
  Concentration: 1.1 µg/g
[37]
  Concentration: 23.8 µg/g
[38]
  Change: -3.23%
[39]
  Change: -16.2%
[40]
  Change: 0%
[41]
  Change: >-11.51%
[42]
  IOP: 24 mmHg
[43]
  Concentration: 0.7 µg/g
[44]
  Change: 1.92%

## CC(C)(C)NC[C@H](O)COc1nsnc1N1CCOCC1 (stereo in doubt) [TIMOLOL]
[45]
  IOP: 24.3 mmHg
[6]
  IOP: 25.13 mmHg
[46]
  Change: -14.6%
[13]
  IOP: 26.93 mmHg
[16]
  IOP: 27.75 mmHg
[47]
  IOP: 28.78 mmHg
[18]
  Change: -5.31%
[48]
  IOP: 26.33 mmHg
[20]
  IOP: 28.44 mmHg
[23]
  IOP: 24 mmHg
[26]
  Change: -15.6%
[35]
  Change: 1.2%
[49]
  Change: -5.49%
[38]
  Change: -2.43%
[39]
  Change: -11.6%
[50]
  IOP: 26.88 mmHg
[40]
  Change: 0%
